These results are taken from ChEMBL document CHEMBL1124510, “(+/-)-7-chloro-8-hydroxy-1-(4'-[125I]iodophenyl)-3-methyl-2,3,4,5- tetrahydro-1H-3-benzazepine: a potential CNS D-1 dopamine receptor imaging agent” (J Med Chem, 1989).

Where only a bound is given, the exact number is not on record here.

The species entered for data set [1] is Rattus norvegicus. Kind of data set: (§1) In vitro binding affinity to the rat striatal homogenate. The method in brief:
(§2)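 Saturation binding of [125I]FISCH to male Sprague-Dawley rat (200-250 g) striatal membranes. Tissue homogenized in ice-cold 50 mM Tris-HCl pH 7.4, pelleted twice at 20000g. Assay buffer 50 mM Tris pH 7.4, 120 mM NaCl, 5 mM KCl, 2 mM CaCl2, 1 mM MgCl2, with 40-60 μg protein. Incubated 20 min at 37 °C with stirring, then filtered through protamine-treated GF/B filters. Specific binding gives […].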

For data set [2], the target named is T1, D(1A) dopamine receptor (Rattus norvegicus, UniProt P18901). Described as §1.
Data set [3] relates to Rattus norvegicus. Kind of data set: In vivo biodistribution in rats after an intravenous injection at 15 min was determined in lung; Expressed as percent dose/organ. It is filed as ADME, organism-based. The note with it: 0.25 h. In outline: (§3)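 [125I]FISCH in 0.2 mL saline was injected into the femoral vein of male Sprague-Dawley rats (225-300 g) under halothane. Rats were killed by cardiac excision at set times. Organs were weighed and gamma-counted against diluted aliquots of the dose. Blood and muscle totals assume 7% and 40% of body weight. Results are averages of six rats ± SD.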

For data set [4], the system named is Rattus norvegicus. Kind of data set: In vivo biodistribution in rats after an intravenous injection at 2 min was determined in skin; Expressed as percent dose/organ. The class given is ADME, organism-based. In outline:
as §3

Data set [5] concerns Rattus norvegicus. Kind of data set: In vivo biodistribution in rats after an intravenous injection at 2 min was determined in lung; Expressed as percent dose/organ. It is filed as ADME, organism-based. In outline: as §3
The test system of data set [6] is Rattus norvegicus. Kind of data set: In vivo biodistribution in rats after an intravenous injection at 15 min was determined in brain; Expressed as percent dose/organ. It is filed as ADME, organism-based. The note with it: 0.25 h. The method in brief: as §3
Data set [7] addresses T1, D(1A) dopamine receptor. Kind of data set: In vitro binding affinity to the rat striatal homogenate. The method in brief: as §2
For data set [8], the species on record is Rattus norvegicus. Kind of data set: Selectivity ratio for biodistribution in brain and blood of rats after 2 minutes; Expressed as percent dose/gram ratio. The class given is ADME, organism-based. The method in brief:
(§4)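 After femoral iv injection of [125I]FISCH in saline into halothane-anesthetized male Sprague-Dawley rats, tissues were weighed and gamma-counted. Percent dose/gram was calculated against the diluted injected dose, and the ratio was taken from the percent dose/gram values.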

The subject of data set [9] is Rattus norvegicus. Kind of data set: In vivo biodistribution in rats after an intravenous injection at 15 min was determined in muscle; Expressed as percent dose/organ. It is filed as ADME, organism-based, Muscle tissue. As to conditions: 0.25 h. The method in brief:
as §3

Data set [10] is filed under the species Rattus norvegicus. Kind of data set: Selectivity ratio for biodistribution in brain and blood of rats after 15 minutes; Expressed as percent dose/gram ratio. The note with it: 0.25 h. It is filed as ADME, organism-based. The method in brief:
as §4

The subject of data set [11] is Rattus norvegicus. Kind of data set: In vivo biodistribution in rats after an intravenous injection at 2 min was determined in brain; Expressed as percent dose/organ. It is filed as ADME, organism-based. In outline: as §3
The species named for data set [12] is Rattus norvegicus. Kind of data set: Selectivity ratio for biodistribution in brain and blood of rats after 60 minutes; Expressed as percent dose/gram ratio. It is filed as ADME, organism-based. As to conditions: 1 h. In outline: as §4
The test system of data set [13] is Rattus norvegicus. Kind of data set: In vivo biodistribution in rats after an intravenous injection at 2 min was determined in liver; Expressed as percent dose/organ. It is filed as ADME, organism-based. In outline: as §3
Data set [14] has as its system Rattus norvegicus. Kind of data set: In vivo biodistribution in rats after an intravenous injection at 60 min was determined in blood; Expressed as percent dose/organ. The class given is ADME, organism-based. As to conditions: 1 h. In outline: as §3
Data set [15] relates to Rattus norvegicus. Kind of data set: In vivo biodistribution in rats after an intravenous injection at 60 min was determined in spleen; Expressed as percent dose/organ. As to conditions: 1 h. It is filed as ADME, organism-based. The method in brief: as §3
Data set [16] relates to Rattus norvegicus. Kind of data set: In vivo biodistribution in rats after an intravenous injection at 60 min was determined in skin; Expressed as percent dose/organ. The class given is ADME, organism-based. The note with it: 1 h. In outline:
as §3

For data set [17], the system named is Rattus norvegicus. Kind of data set: In vivo biodistribution in rats after an intravenous injection at 15 min was determined in spleen; Expressed as percent dose/organ. It is filed as ADME, organism-based. As to conditions: 0.25 h. In outline: as §3
For data set [18], the system named is Rattus norvegicus. Kind of data set: In vivo biodistribution in rats after an intravenous injection at 60 min was determined in heart; Expressed as percent dose/organ. The class given is ADME, organism-based. The note with it: 1 h. In outline:
as §3

Data set [19] concerns Rattus norvegicus. Kind of data set: In vivo biodistribution in rats after an intravenous injection at 15 min was determined in thyroid; Expressed as percent dose/organ. It is filed as ADME, organism-based, Thyroid gland. As to conditions: 0.25 h. The method in brief: as §3
Data set [20] has as its system Rattus norvegicus. Kind of data set: In vivo biodistribution in rats after an intravenous injection at 15 min was determined in liver; Expressed as percent dose/organ. The class given is ADME, organism-based. The note with it: 0.25 h. The method in brief: as §3
The subject of data set [21] is Rattus norvegicus. Kind of data set: In vivo biodistribution in rats after an intravenous injection at 60 min was determined in brain; Expressed as percent dose/organ. It is filed as ADME, organism-based. As to conditions: 1 h. The method in brief: as §3
The subject of data set [22] is Rattus norvegicus. Kind of data set: In vivo biodistribution in rats after an intravenous injection at 15 min was determined in kidney; Expressed as percent dose/organ. The note with it: 0.25 h. The class given is ADME, organism-based. The method in brief:
as §3

The test system of data set [23] is Rattus norvegicus. Kind of data set: In vivo biodistribution in rats after an intravenous injection at 2 min was determined in spleen; Expressed as percent dose/organ. The class given is ADME, organism-based. In outline: as §3
For data set [24], the system named is Rattus norvegicus. Kind of data set: In vivo biodistribution in rats after an intravenous injection at 60 min was determined in liver; Expressed as percent dose/organ. The class given is ADME, organism-based. As to conditions: 1 h. The method in brief:
as §3

For data set [25], the system named is Rattus norvegicus. Kind of data set: In vivo biodistribution in rats after an intravenous injection at 15 min was determined in skin; Expressed as percent dose/organ. It is filed as ADME, organism-based. The note with it: 0.25 h. In outline: as §3
Data set [26] relates to Rattus norvegicus. Kind of data set: In vivo biodistribution in rats after an intravenous injection at 60 min was determined in thyroid; Expressed as percent dose/organ. The class given is ADME, organism-based, Thyroid gland. The note with it: 1 h. In outline:
as §3

Data set [27] relates to Rattus norvegicus. Kind of data set: In vivo biodistribution in rats after an intravenous injection at 60 min was determined in muscle; Expressed as percent dose/organ. As to conditions: 1 h. The class given is ADME, organism-based, Muscle tissue. In outline:
as §3

Data set [28] concerns Rattus norvegicus. Kind of data set: In vivo biodistribution in rats after an intravenous injection at 60 min was determined in lung; Expressed as percent dose/organ. It is filed as ADME, organism-based. The note with it: 1 h. In outline: as §3
Data set [29] relates to Rattus norvegicus. Kind of data set: In vivo biodistribution in rats after an intravenous injection at 60 min was determined in kidney; Expressed as percent dose/organ. As to conditions: 1 h. It is filed as ADME, organism-based. In outline:
as §3

In data set [30] the test system is Rattus norvegicus. Kind of data set: In vivo biodistribution in rats after an intravenous injection at 2 min was determined in thyroid; Expressed as percent dose/organ. It is filed as ADME, organism-based, Thyroid gland. The method in brief: as §3
In data set [31] the test system is Rattus norvegicus. Kind of data set: In vivo biodistribution in rats after an intravenous injection at 15 min was determined in heart; Expressed as percent dose/organ. The class given is ADME, organism-based. As to conditions: 0.25 h. The method in brief: as §3
Data set [32] concerns Rattus norvegicus. Kind of data set: In vivo biodistribution in rats after an intravenous injection at 2 min was determined in blood; Expressed as percent dose/organ. It is filed as ADME, organism-based. The method in brief:
as §3

Data set [33] concerns Rattus norvegicus. Kind of data set: In vivo biodistribution in rats after an intravenous injection at 2 min was determined in heart; Expressed as percent dose/organ. The class given is ADME, organism-based. In outline: as §3
Data set [34] deals with Rattus norvegicus. Kind of data set: In vivo biodistribution in rats after an intravenous injection at 2 min was determined in muscle; Expressed as percent dose/organ. It is filed as ADME, organism-based, Muscle tissue. The method in brief: as §3
Data set [35] has as its system Rattus norvegicus. Kind of data set: In vivo biodistribution in rats after an intravenous injection at 15 min was determined in blood; Expressed as percent dose/organ. It is filed as ADME, organism-based. As to conditions: 0.25 h. The method in brief: as §3
Data set [36] deals with Rattus norvegicus. Kind of data set: In vivo biodistribution in rats after an intravenous injection at 2 min was determined in kidney; Expressed as percent dose/organ. The class given is ADME, organism-based. In outline: as §3
The target of data set [37] is T1, D(1A) dopamine receptor. Kind of data set: In vitro binding affinity towards Dopamine receptor D1 by displacing [125I]FISCH radioligand in rat striatal homogenate. In outline:
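Assay buffer 50 mM Tris pH 7.4 with NaCl, KCl, CaCl2 and MgCl2, 40-60 μg protein. Incubated 20 min at 37 °C with stirring, then vacuum-filtered on GF/B filters pretreated with 0.2% protamine sulfate and washed with cold Tris.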

Data set [38] concerns the target T1, D(1A) dopamine receptor. Kind of data set: In vitro binding affinity towards dDopamine receptor D1 by displacing [125I]FISCH radioligand in rat striatal homogenate. In outline: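 Competition against 0.15-0.30 nM [125I]FISCH on rat striatal membranes, each competitor at 7-11 concentrations. Assay buffer 50 mM Tris pH 7.4 with NaCl, KCl, CaCl2 and MgCl2, 40-60 μg protein. Incubated 20 min at 37 °C with stirring, then vacuum-filtered on GF/B filters pretreated with 0.2% protamine sulfate and washed with cold Tris.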

T1 sequence (P18901 whole entry): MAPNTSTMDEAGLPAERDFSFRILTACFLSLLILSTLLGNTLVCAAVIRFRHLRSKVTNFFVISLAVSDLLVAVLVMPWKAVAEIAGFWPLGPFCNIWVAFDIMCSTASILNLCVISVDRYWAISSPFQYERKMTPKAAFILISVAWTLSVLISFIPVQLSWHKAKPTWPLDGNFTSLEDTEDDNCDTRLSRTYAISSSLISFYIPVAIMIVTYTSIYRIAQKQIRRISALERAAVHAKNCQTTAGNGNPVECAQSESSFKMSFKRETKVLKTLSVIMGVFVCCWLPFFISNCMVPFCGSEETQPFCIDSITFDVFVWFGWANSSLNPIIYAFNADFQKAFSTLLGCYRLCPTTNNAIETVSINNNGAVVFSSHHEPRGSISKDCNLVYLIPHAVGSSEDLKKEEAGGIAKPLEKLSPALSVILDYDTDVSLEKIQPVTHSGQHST

For orientation: Kd means a measure of binding affinity in units of concentration. A lower Kd goes with tighter binding. On to `CN1CCc2cc(Cl)c(O)cc2[C@@H](c2ccccc2)C1` [SCH-23390], for which binding in the data set filed under Rattus norvegicus [1] was characterised by a dissociation constant (Kd) of 0.36 nM.

In turn, `CN1CCc2ccc(O)cc2[C@@H](c2ccccc2)C1` returned a Kd at D(1A) dopamine receptor [2] of 197 nM.

On to `CN1CCc2cc(Cl)c(O)cc2C(c2ccc([125I])cc2)C1` (stereo not given), for which the Biodistribution in the data set on Rattus norvegicus [3] is listed as 2.73%; with Rattus norvegicus [4], 7.43%; with Rattus norvegicus [5] it was 8.55%; in the data set on Rattus norvegicus [6], 1.4%; in the data set with Rattus norvegicus [9], 34.22%; in the data set on Rattus norvegicus [11] it was 2.27%. Besides, the Biodistribution in the data set with Rattus norvegicus [13] is given as 17.1%; in the data set on Rattus norvegicus [14], 1.83%; in the data set with Rattus norvegicus [15] it was 0.67%; in the data set with Rattus norvegicus [16] it was 9.25%; in the data set on Rattus norvegicus [17], 0.56%; with Rattus norvegicus [18], 0.18%. For the same molecule, the Biodistribution in the data set with Rattus norvegicus [19] amounted to 0.06%; in the data set with Rattus norvegicus [20], 14.72%; in the data set on Rattus norvegicus [21], 0.55%; in the data set with Rattus norvegicus [22] it was 2.09%; with Rattus norvegicus [23], 2.79%; in the data set on Rattus norvegicus [24], 12.32%. Moreover, the Biodistribution was 9.62% in the data set with Rattus norvegicus [25]; 0.04% in the data set on Rattus norvegicus [26]; 19.07% with Rattus norvegicus [27]; 1.47% in the data set with Rattus norvegicus [28]; 1.31% in the data set with Rattus norvegicus [29]; 0.11% in the data set on Rattus norvegicus [30]. The Biodistribution in the data set with Rattus norvegicus [31] amounted to 0.38%; in the data set on Rattus norvegicus [32], 3.46%; with Rattus norvegicus [33], 1.97%; in the data set on Rattus norvegicus [34], 35.68%; in the data set on Rattus norvegicus [35], 2.28%; with Rattus norvegicus [36], 5.98%. Besides, the Kd on D(1A) dopamine receptor [7] is 1.43 nM. Moreover, the Ratio in the data set listed under Rattus norvegicus [8] is given as 7.35%; in the data set filed under Rattus norvegicus [10], 6.19%; in the data set listed under Rattus norvegicus [12] it was 3.08%.

The term Ki denotes the equilibrium dissociation constant of an inhibitor or competing ligand from its target. Low values mean a stronger hold on the target, high ones a looser hold on the target. In turn, `CN1CCc2cc(I)c(O)cc2[C@@H](c2ccccc2)C1` (racemic) gave a Kd in the data set listed under Rattus norvegicus [1] of 0.7 nM. At D(1A) dopamine receptor [37], this molecule showed a Ki of 13.4 nM.

`CN1CCc2cc(Cl)c(O)cc2C(c2ccc(I)cc2)C1` (racemic): the affinity at D(1A) dopamine receptor [37], expressed as Ki, was 1.71 nM.

`O=C(c1ccc(F)cc1)C1CCN(CCn2c(=O)[nH]c3ccccc3c2=O)CC1` [KETANSERIN] had a Ki at D(1A) dopamine receptor [38] of over 3 µM.
